Laboratory results published in paper PMC7559877 (iScience, 2020).

What was measured:
U937 = test: Tumoricidal activity against human lymphoma cell line U937; type: cell-based; details: U-937
[1] = tested on: CD4+CD25+FOXP3+ Treg cells; test: Flow cytometry of CD4+CD25+FOXP3+ Treg cells in DL mice; type: in vivo; details: in the spleen (so in the source); DL mouse 19.4%; Figure 2I
DL tumor cells = test: In vitro tumoricidal activity; type: cell-based, murine; details: Mus musculus, read-out: growth inhibition, highest inhibition recorded
Raji = test: Tumoricidal activity against human lymphoma cell line Raji; type: cell-based
THP-1 = test: Tumoricidal activity against human lymphoma cell line THP-1; type: cell-based
JE6.1 = test: Tumoricidal activity against human lymphoma cell line JE6.1; type: cell-based
IFN-γ = IFN-γ production by CTLs derived from treated DL mice; type: in vivo; details: CD8+ T cells; text to Figure 5K
Method in brief: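 CD8+ T cells (CTLs) are taken from DL lymphoma-bearing mice treated with oral test compound plus rIL15-activated dendritic cells and compared with cells from untreated DL mice. IFN-γ is read by flow cytometry histogram. Data shown are representative of four experiments (n = 4).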

In the case of `Cc1cccc(-c2nn3c(c2-c2ccnc4ccc(C(N)=O)cc24)CCC3)n1` [galunisertib], the IC50 (U937) is reported as 124 nM, the “CD4+CD25+ cells” value [1] is reported as “intermediate effect” and the inhibition at 10 µM (DL tumor cells) is reported as about 80%. It also gave an IC50 (Raji) of 776 nM, an IC50 (THP-1) of 108 nM and an IC50 (JE6.1) of 164 nM. The “IFN-γ in T cells derived from treated animals” value (IFN-γ) was 52%.
